Calls of active or inactive are those of the source. The calls are words filed in the database; no cut-off is given here.
Tests used:
[1] = test system: Human alphaherpesvirus 1; assay: Antiviral activity against Herpes simplex virus 1 KOS infected in human HEL cells assessed as inhibition of viral plaque formation at 250 uM; format: functional, organism-based
Outline: (§1)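 Confluent host cell monolayers were inoculated with 100 CCID50 of virus in the presence of test compound at serial dilutions (250, 50, 10, … μM). Viral cytopathicity was scored once it reached completion in untreated virus-infected controls.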

[2] = test system: Human alphaherpesvirus 2; assay: Antiviral activity against Herpes simplex virus 2 G infected in human HEL cells assessed as inhibition of viral plaque formation at 250 uM; format: functional, organism-based; settings: strain G
[3] = test system: Human alphaherpesvirus 1; assay: Antiviral activity against thymidine kinase-deficient acv-resistant Herpes simplex virus 1 KOS infected in human HEL cells assessed as inhibition of viral plaque formation at 250 uM; format: functional, organism-based
[4] = test system: Vaccinia virus; assay: Antiviral activity against Vaccinia virus infected in human HEL cells assessed as inhibition of viral plaque formation at 250 uM; format: functional, organism-based; settings: Orthopoxvirus vaccinia; outline: as §1
[5] = test system: Vesicular stomatitis virus; assay: Antiviral activity against Vesicular stomatitis virus infected in human HEL cells assessed as inhibition of viral plaque formation at 250 uM; format: functional, organism-based; outline: as §1
[6] = test system: Human betaherpesvirus 5; assay: Antiviral activity against Human cytomegalovirus AD169 infected in human HEL cells assessed as inhibition of viral plaque formation at 250 uM; format: functional, organism-based
[7] = test system: Human betaherpesvirus 5; assay: Antiviral activity against Human cytomegalovirus Davis infected in human HEL cells assessed as inhibition of viral plaque formation at 250 uM; format: functional, organism-based
[8] = test system: Human alphaherpesvirus 3; assay: Antiviral activity against thymidine kinase-positive Varicella Zoster virus Oka infected in human HEL cells assessed as inhibition of viral plaque formation at 250 uM; format: functional, cell-based; settings: strain Oka vaccine
[9] = test system: Human alphaherpesvirus 3; assay: Antiviral activity against thymidine kinase-deficient Varicella Zoster virus 07/1 infected in human HEL cells assessed as inhibition of viral plaque formation at 250 uM; format: functional, organism-based
[10] = test system: Human respirovirus 3; assay: Antiviral activity against Parainfluenza-3 virus infected in african green monkey Vero cells assessed as inhibition of viral plaque formation at 250 uM; format: functional, organism-based; outline: as §1
[11] = test system: Mammalian orthoreovirus 1; assay: Antiviral activity against Reovirus-1 infected in african green monkey Vero cells assessed as inhibition of viral plaque formation at 250 uM; format: functional, organism-based; outline: as §1
[12] = test system: Sindbis virus; assay: Antiviral activity against Sindbis virus infected in african green monkey Vero cells assessed as inhibition of viral plaque formation at 250 uM; format: functional, organism-based; outline: as §1
[13] = test system: Coxsackievirus B4; assay: Antiviral activity against Coxsackievirus B4 infected in african green monkey Vero cells assessed as inhibition of viral plaque formation at 250 uM; format: functional, organism-based; outline: as §1
[14] = test system: Punta Toro virus; assay: Antiviral activity against Punta Toro virus infected in african green monkey Vero cells assessed as inhibition of viral plaque formation at 250 uM; format: functional, organism-based
[15] = test system: Vesicular stomatitis virus; assay: Antiviral activity against Vesicular stomatitis virus infected in human Hela cells assessed as inhibition of viral plaque formation at 250 uM; format: functional, organism-based
[16] = test system: Coxsackievirus B4; assay: Antiviral activity against Coxsackievirus B4 infected in human HeLa cells assessed as inhibition of viral plaque formation at 250 uM; format: functional, organism-based; outline: as §1
[17] = test system: Respiratory syncytial virus; assay: Antiviral activity against Respiratory syncytial virus infected in human HeLa cells assessed as inhibition of viral plaque formation at 250 uM; format: functional, organism-based; outline: as §1
[18] = test system: Felid alphaherpesvirus 1; assay: Antiviral activity against Felid herpesvirus 1 infected in CrFK cells assessed as inhibition of viral plaque formation at 250 uM; format: functional, organism-based; outline: as §1
[19] = test system: Feline coronavirus; assay: Antiviral activity against Feline coronavirus infected in CrFK cells assessed as inhibition of viral plaque formation at 250 uM; format: functional, organism-based; outline: as §1
[20] = test system: Human immunodeficiency virus 2; assay: Antiviral activity against Human immunodeficiency virus 2 infected in human CEM cells assessed as inhibition of virus-induced giant cell formation after 4 days by microscopic analysis; format: functional, organism-based; settings: CCRF-CEM
Outline: (§2)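 CEM cells at about 3 × 10⁵ cells/cm³ were infected with 100 CCID50/mL of HIV-1(IIIB) or HIV-2(ROD), then seeded into wells holding test compound dilutions. After 4 days at 37 °C, virus-induced giant cell formation was scored microscopically.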

[21] = test system: Human immunodeficiency virus 1; assay: Antiviral activity against Human immunodeficiency virus 1 infected in human CEM cells assessed as inhibition of virus-induced giant cell formation after 4 days by microscopic analysis; format: functional, organism-based; settings: CCRF-CEM; outline: as §2
[22] = test system: HEL; assay: Cytotoxicity against human HEL cells 3 days by coulter counting; format: functional; settings: 72 h
Outline: (§3)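 Cells were suspended at 300,000–500,000 cells/mL and added 1:1 to compound dilutions. Incubation was at 37 °C, 2 days for L1210 and 3 days for CEM, HeLa and HEL. Cells were counted with a Coulter counter. CC50 is the concentration inhibiting cell proliferation by 50%.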

[23] = test system: HeLa; assay: Cytotoxicity against human HeLa cells 3 days by coulter counting; format: functional; settings: 72 h; outline: as §3
[24] = test system: CCRF-CEM; assay: Cytotoxicity against human CEM cells 3 days by coulter counting; format: functional; settings: 72 h; outline: as §3
[25] = test system: L1210; assay: Cytotoxicity against mouse L1210 cells 2 days by coulter counting; format: functional; settings: L1210, 48 h; outline: as §3

Compound | Activity [1] | Activity [2] | Activity [3] | Activity [4] | Activity [5] | Activity [6] | Activity [7] | Activity [8] | Activity [9] | Activity [10] | Activity [11] | Activity [12] | Activity [13] | Activity [14] | Activity [15] | Activity [16] | Activity [17] | Activity [18] | Activity [19] | Activity [20] | also measured
CCOP(=O)(OCC)[C@@H]1C[C@@H](n2cc(Cn3cnc4c(N)ncnc43)nn2)ON1C (racemic) | inactive | inactive | inactive | inactive | inactive | inactive | inactive | inactive | inactive | inactive | inactive | inactive | inactive | inactive | inactive | inactive | inactive | inactive | inactive | inactive | Activity [21]: inactive; CC50 [22]: > 100 µM; CC50 [23]: > 250 µM; CC50 [24]: > 250 µM; CC50 [25]: 140 µM
CCOP(=O)(OCC)[C@@H]1C[C@H](n2cc(Cn3ccc(NC(C)=O)nc3=O)nn2)ON1C (relative stereo) | inactive | inactive | inactive | inactive | inactive | inactive | inactive | inactive | inactive | inactive | inactive | inactive | inactive | inactive | inactive | inactive | inactive | inactive | inactive | inactive | Activity [21]: inactive; CC50 [22]: > 100 µM; CC50 [23]: > 250 µM; CC50 [24]: > 250 µM; CC50 [25]: > 250 µM
CCOP(=O)(OCC)[C@@H]1C[C@@H](n2cc(Cn3ccc(NC(C)=O)nc3=O)nn2)ON1C (relative stereo) | inactive | inactive | inactive | inactive | inactive | inactive | inactive | inactive | inactive | inactive | inactive | inactive | inactive | inactive | inactive | inactive | inactive | inactive | inactive | inactive | Activity [21]: inactive; CC50 [22]: > 100 µM; CC50 [23]: > 250 µM; CC50 [24]: > 250 µM; CC50 [25]: ≥ 250 µM
CCOP(=O)(OCC)[C@@H]1C[C@@H](n2cc(C(=O)OC)nn2)ON1C (relative stereo) | inactive | inactive | inactive | inactive | inactive | inactive | inactive | inactive | inactive | inactive | inactive | inactive | inactive | inactive | inactive | inactive | inactive | inactive | inactive | inactive | Activity [21]: inactive; CC50 [22]: > 100 µM; CC50 [23]: > 250 µM; CC50 [24]: > 250 µM; CC50 [25]: 191 µM
CCOP(=O)(OCC)[C@@H]1C[C@H](n2cc(Cn3ccc(=O)[nH]c3=O)nn2)ON1C (racemic) | inactive | inactive | inactive | inactive | inactive | inactive | inactive | inactive | inactive | inactive | inactive | inactive | inactive | inactive | inactive | inactive | inactive | inactive | inactive | inactive | Activity [21]: inactive; CC50 [22]: > 100 µM; CC50 [23]: > 250 µM; CC50 [24]: > 250 µM; CC50 [25]: 235 µM
CCOP(=O)(OCC)[C@@H]1C[C@H](n2cc(Cn3cnc4c(N)ncnc43)nn2)ON1C (relative stereo) | inactive | inactive | inactive | inactive | inactive | inactive | inactive | inactive | inactive | inactive | inactive | inactive | inactive | inactive | inactive | inactive | inactive | inactive | inactive | inactive | Activity [21]: inactive; CC50 [22]: > 100 µM; CC50 [23]: ≥ 250 µM; CC50 [24]: > 250 µM; CC50 [25]: 147 µM

Source: ChEMBL document CHEMBL1926651, “Design, synthesis, antiviral and cytostatic evaluation of novel isoxazolidine nucleotide analogues with a 1,2,3-triazole linker” (Eur J Med Chem, 2012)
